In ChEMBL document CHEMBL1124902, “Hydroxyperfluoroazobenzenes: novel inhibitors of enzymes of androgen biosynthesis” (J Med Chem, 1990):

How the values were obtained:
[1] = target: T1, Steroid 5-alpha-reductase (Rattus norvegicus, UniProt P24008+P31214); assay: Inhibition of Testosterone-5 alpha-reductase activity at pH 7.4 from rat; B = no inhibition at the highest concentration tested (20 uM); assay type: protein assay
T1 sequence (P24008 whole entry): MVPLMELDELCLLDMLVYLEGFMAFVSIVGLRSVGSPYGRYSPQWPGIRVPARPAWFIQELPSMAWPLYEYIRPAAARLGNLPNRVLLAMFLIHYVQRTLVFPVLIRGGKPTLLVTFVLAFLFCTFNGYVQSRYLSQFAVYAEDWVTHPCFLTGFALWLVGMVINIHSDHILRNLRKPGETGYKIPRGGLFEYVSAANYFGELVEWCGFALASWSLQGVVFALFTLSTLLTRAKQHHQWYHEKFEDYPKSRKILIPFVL
T1 sequence (P31214 whole entry): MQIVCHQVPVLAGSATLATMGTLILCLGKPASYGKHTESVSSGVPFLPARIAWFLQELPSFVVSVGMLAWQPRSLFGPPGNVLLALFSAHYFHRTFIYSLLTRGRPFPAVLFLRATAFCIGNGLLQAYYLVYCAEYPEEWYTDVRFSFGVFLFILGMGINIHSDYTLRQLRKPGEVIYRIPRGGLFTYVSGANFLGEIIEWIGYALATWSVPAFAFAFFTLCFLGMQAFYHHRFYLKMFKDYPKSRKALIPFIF
Outline: (§1)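 Crude nuclear fraction (ca. 1.5 mg) from adult Wistar rat ventral prostate, in 50 mM potassium phosphate. The substrate was 5 μM testosterone with 4-[¹⁴C]testosterone, plus 1 mM NADPH and 1 mM DTT. Incubation ran 30 min at 37 °C and was stopped with ethyl acetate/HgCl₂. [¹⁴C]DHT was measured by TLC radioscan. Inhibitors were added in 2% DMSO at 1, 2, 5, 10 and 20 μM, with assays in duplicate.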

[2] = target: T2, Steroid 17-alpha-hydroxylase/17,20 lyase (Rattus norvegicus, UniProt P11715); assay: Percent inhibition of Steroid 17-alpha-hydroxylase/17,20 lyase from rat testes microsomes at 100 uM
T2 sequence (P11715 whole entry): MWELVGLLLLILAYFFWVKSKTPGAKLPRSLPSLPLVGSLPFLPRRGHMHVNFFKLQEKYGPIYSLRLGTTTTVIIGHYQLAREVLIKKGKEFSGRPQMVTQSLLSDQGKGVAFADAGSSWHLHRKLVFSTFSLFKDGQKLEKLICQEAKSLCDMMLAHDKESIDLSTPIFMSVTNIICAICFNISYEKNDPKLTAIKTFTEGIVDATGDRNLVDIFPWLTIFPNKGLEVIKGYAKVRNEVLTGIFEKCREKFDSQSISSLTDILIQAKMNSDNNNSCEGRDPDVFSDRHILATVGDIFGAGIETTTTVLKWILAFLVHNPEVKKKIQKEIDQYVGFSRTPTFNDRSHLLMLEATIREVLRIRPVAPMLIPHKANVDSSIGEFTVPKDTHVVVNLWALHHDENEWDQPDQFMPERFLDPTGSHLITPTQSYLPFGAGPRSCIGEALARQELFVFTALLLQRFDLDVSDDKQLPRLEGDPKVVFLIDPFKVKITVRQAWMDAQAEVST

[3] = target: T2, Steroid 17-alpha-hydroxylase/17,20 lyase; assay: Percent inhibition of 17-alpha-hydroxylase/17,20 lyase of rat testes microsomes at 100 uM
[4] = target: T2, Steroid 17-alpha-hydroxylase/17,20 lyase; assay: Percent inhibition of Steroid 17-alpha-hydroxylase/17,20 lyase of rat testes microsomes at 100 uM
[5] = target: T1, Steroid 5-alpha-reductase; assay: Inhibition of rat testosterone-5 alpha-reductase activity at pH 6.6 from rat; assay type: protein assay; outline: as §1
[6] = target: T2, Steroid 17-alpha-hydroxylase/17,20 lyase; assay: Inhibition of 17-alpha-hydroxylase/17,20 lyase from rat testes microsomal preparation; assay type: microsomes, Testis
Outline: (§2)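 Rat testis microsomes as enzyme source. The assay contained 1 μM [³H]progesterone, 250 μM NADPH, a glucose-6-phosphate/G6P dehydrogenase regenerating system, 1 mM MgCl₂, 0.1 mM EDTA and 0.1 mM DTT in 50 mM sodium phosphate at pH 7.4, with 5% ethanol vehicle. Incubation ran 10 min at 37 °C. Substrate, 17α-OH-progesterone and product were quantified, giving separate hydroxylase and lyase steps. Each point was run in triplicate at ≥3 concentrations, and IC50 was taken from a Dixon linear regression.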

[7] = target: T1, Steroid 5-alpha-reductase; assay: Binding constant of Testosterone-5 alpha-reductase activity at pH 7.4; assay type: protein assay
[8] = target: T1, Steroid 5-alpha-reductase; assay: Inhibition of Testosterone-5 alpha-reductase activity at pH 7.4 from rat; assay type: protein assay; outline: as §1
[9] = target: T2, Steroid 17-alpha-hydroxylase/17,20 lyase; assay: Inhibition of Steroid 17-alpha-hydroxylase/17,20 lyase from rat testes microsomal preparation; outline: as §2
[10] = target: T1, Steroid 5-alpha-reductase; assay: Inhibition of Testosterone-5 alpha-reductase activity at pH 6.6 from rat; B = no inhibition at the highest concentration tested (20 uM); assay type: protein assay; outline: as §1

SMILES | IC50 [1] | inhibition at 100 µM [2] | inhibition at 100 µM [3] | inhibition at 100 µM [4] | IC50 [5] | IC50 [6] | Ki [7] | IC50 [8] | IC50 [9] | IC50 [10]
c1ccc(/N=N/c2ccccc2)cc1 [AZOBENZENE] | No inhibition | 0% | 0% | – | – | – | – | – | – | –
Oc1ccc(/N=N/c2ccccc2)cc1 | No inhibition | 0% | 6% | – | – | – | – | – | – | –
CC(=O)N1CCN(c2ccc(OCC3COC(Cn4ccnc4)(c4ccc(Cl)cc4Cl)O3)cc2)CC1 (stereo unspecified) [KETOCONAZOLE] | – | 48% | 62% | – | – | 6 µM | – | – | 11 µM | –
CC(=O)[C@H]1CC[C@H]2[C@@H]3CCC4=CC(=O)CC[C@]4(C)[C@H]3CC[C@]12C [PROGESTERONE] | – | – | – | – | 1.6 µM | – | – | 2.6 µM | – | –
Fc1c(F)c(F)c2c(c1F)N=Nc1c(F)c(F)c(F)c(F)c1O2 | – | 88% | 67% | – | – | 50 µM | – | – | 15 µM | –
Oc1c(F)c(F)c(/N=N/c2c(F)c(F)c(O)c(F)c2F)c(F)c1F | – | 14% | 15% | – | 0.79 µM | – | 4 µM | 5 µM | – | –

The next lines start with the values.

IC50 [1] | inhibition at 100 µM [2] | inhibition at 100 µM [3] | inhibition at 100 µM [4] | IC50 [5] | IC50 [6] | Ki [7] | IC50 [8] | IC50 [9] | IC50 [10] | SMILES
No inhibition | 0% | 4% | – | – | – | – | – | – | – | Fc1c(F)c(F)c(/N=N/c2c(F)c(F)c(F)c(F)c2F)c(F)c1F
– | 71% | – | 76% | 2 µM | 30 µM | 10 µM | 14 µM | 33 µM | – | Oc1c(F)c(F)c(/N=N/c2c(F)c(F)c(F)c(F)c2F)c(F)c1F
– | 83% | 62% | – | – | 63 µM | – | – | 16 µM | No inhibition | Oc1c(F)c(F)c(F)c(F)c1/N=N/c1c(F)c(F)c(F)c(F)c1F
